Values after ≈ are worked out from the molar mass of the structure shown. Active and inactive are the calls of the source. The rule behind the calls is not given here.
Key:
Plasmodium falciparum = assay: Antiplasmodium activity against chloroquine-sensitive Plasmodium falciparum NF54 assessed as inhibition of [3H[hypoxanthine incorporation; format: functional, organism-based
In short: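 Run at Swiss TPH on P. falciparum NF54 (3D7 is a clone of it). Read-out is 3H-hypoxanthine incorporation. IC50 is the mean of ≥2 experiments.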

[1] = Efflux ratio of apparent permeability across human Caco2 cells at 10 uM after 60 mins; format: ADME, cell-based; settings: Caco-2
In short: (§1)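 Apical and basal chambers in HBSS, pH 7.4. Compound at 10 μM added to the donor side at time zero. Donor and acceptor chambers both sampled after 60 min at 37 °C. A>B permeability reported in 10^-6 cm/s, plus efflux ratio.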

[2] = Kinetic solubility of the compound in phosphate buffered saline after 2 hrs at pH 7.4; format: physicochemical; settings: read-out: Kinetic_solubility
In short: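 Kinetic solubility measured in PBS, pH 7.4.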

[3] = […]-phosphate buffered saline partition coefficient, log D after 5 hrs by LC-UV analysis at pH 7.4; format: physicochemical; settings: octan-1-ol/phosphate buffered saline
In short: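 Log D from partition between octan-1-ol and phosphate-buffered PBS at pH 7.4.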

[4] = Metabolic stability in human hepatic microsomes assessed as % turnover at 1 uM after 40 mins by LC/MS/MS analysis; settings: liver microsomes
[5] = Apparent permeability of the compound from apical to basal side of human Caco2 cells at 10 uM after 60 mins; format: ADME, cell-based; settings: Caco-2; in short: as §1
Plasmodium berghei [6] = assay: Antimalarial activity against GFP-transfected Plasmodium berghei ANKA infected in mouse assessed as change in host survival time at 50 mg/kg, sc administered QD for 4 days relative to untreated control; format: functional, organism-based; parameters: dose 50 mg/kg
In short: (§2)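 Peters 4-day test: 50 mg/kg given sc once daily for 4 days. Parasitemia reduction and survival days are compared against infected, untreated control animals.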

Plasmodium berghei [7] = assay: Antimalarial activity against GFP-transfected Plasmodium berghei ANKA infected in mouse assessed as reduction in parasitemia at 50 mg/kg, sc administered QD for 4 days relative to vehicle-treated control; format: functional; parameters: scale not given: the % may be the effect or the level left; settings: route subcutaneous; in short: as §2

IC50 (Plasmodium falciparum) | Structure (SMILES) | further results
310 nM | Cc1ccc(-n2nc3c(Cl)nnc(C)c3c2C)cc1 | 
2670 nM | c1ccc(-c2csc3ncnc(Sc4nnc5ccccn45)c23)cc1 | 
> 100000 nM | Cc1ccc(-n2nc3c(C)nnc(C)c3c2C)cc1 | 
420 nM | Cc1nnc(Cl)c2nn(-c3ccc(Cl)cc3)c(C)c12 | 
16000 nM | CCOc1nnc(C)c2c(C)n(-c3cccc(OC)c3)nc12 | 
> 100000 nM | COc1cccc(-n2nc3c(C)nnc(C)c3c2C)c1 | 
3930 nM | COc1ccc(CNc2cccc3[nH]c(C(F)(F)F)nc23)cc1 | 
430 nM | Cc1nnc(Cl)c2nn(-c3ccccc3)c(C)c12 | 
1580 nM | CCCCN1CN=C(Nc2nc(C)c3ccccc3n2)NC1 | 
740 nM | COc1nc(NC(=N)N)nc2ccc(C)cc12 | 
490 nM | Fc1ccc(CNc2cccc3[nH]c(C(F)(F)F)nc23)cc1 | efflux ratio at 1 h, 10 µM [1]: 0.43; solubility kinetic at 2 h [2]: < 5 µM; logD at 5 h [3]: 2; % turnover at 40 min, 1 µM [4]: 19%; Papp A→B at 1 h, 10 µM [5]: 1.5 ×10⁻⁶ cm/s
> 100000 nM | Cc1nnc(C)c2c(C)n(-c3ccc4c(c3)OCO4)nc12 | 
340 nM | CCOc1ccc(-n2nc3c(Cl)nnc(C)c3c2C)cc1 | 
1160 nM | CCc1nnc(Sc2ncnc3sccc23)[nH]1 | 
10800 nM | O=C(Nc1cccc2[nH]c(C(F)(F)F)nc12)c1ccc(Cl)cc1 | 
1480 nM | Cn1c(Sc2ncnc3sccc23)nnc1C1CC1 | 
150 nM | Cc1ccc(-n2c(Sc3ncnc4sccc34)nnc2N2CCCC2)cc1 | 
> 100000 nM | O=C(Cc1ccccc1)Nc1cccc2[nH]c(C(F)(F)F)nc12 | 
280 nM | Cc1nnc(Cl)c2nn(-c3cccc(Cl)c3)c(C)c12 | 
460 nM | Cc1sc2ncnc(Sc3nnc4ccccn34)c2c1C | 
> 100000 nM | Cc1nnc(N2CCOCC2)c2nn(-c3ccccc3)c(C)c12 | 
9900 nM | COc1ccc(CNc2cccc3[nH]c(C)nc23)cc1 | 
> 100000 nM | Cc1nc(NC2=NCCC(=O)N2)nc2ccccc12 | 
5170 nM | Cc1sc2ncnc(Sc3nnc(C(F)(F)F)n3C)c2c1C | 
150 nM | c1ccn2c(Sc3ncnc4sccc34)nnc2c1 | efflux ratio at 1 h, 10 µM [1]: 0.28; Activity (Plasmodium berghei [6]): inactive; solubility kinetic at 2 h [2]: 20 µM (≈ 5.71 µg/mL); logD at 5 h [3]: > 3.8; Activity (Plasmodium berghei [7]): 34%; % turnover at 40 min, 1 µM [4]: 50%; Papp A→B at 1 h, 10 µM [5]: 50 ×10⁻⁶ cm/s
> 100000 nM | Cc1ccc(S(=O)(=O)Nc2cccc3[nH]c(C(F)(F)F)nc23)cc1 | 
3740 nM | CC(=O)/N=C(/NC(C)=O)Nc1nc(C)c2cc(C)ccc2n1 | 
